The target in data set [1] is T1, 5-hydroxytryptamine receptor 1D (Homo sapiens, UniProt P28221). The experiment in a line: Ability to displace [3H]- -5-HT binding to cloned 5-hydroxytryptamine 1D receptor stably expressed in chinese hamster cells (CHO cells). The class given is cell-based. Summed up:
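Human 5-HT1D receptor cloned and stably expressed in CHO cells. Displacement of [3H]-5-HT binding, with radioligand at roughly its KD for the receptor. At least three independent experiments, each run in duplicate. IC50 reported as geometric mean with limits derived from the SEM.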

In data set [2] the target is Serotonin 1 receptors; 5-HT1B & 5-HT1D (Homo sapiens) (UniProt P28222+P28221). The experiment in a line: Selectivity ratio for h-5-HT 1B receptor to that of h5-HT 1D receptors. It is filed as protein assay. Put shortly: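 Displacement of [3H]-5-HT binding at cloned human 5-HT1B and 5-HT1D receptors, with radioligand at roughly its KD for each receptor. Ratio obtained by dividing the mean IC50 values for the two receptors.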

Data set [3] deals with Rattus norvegicus. The experiment in a line: Drug concentration was measured in plasma samples originating from the hepatic portal vein (hpv) at 2 hr post administration. The class given is functional, organism-based. Summed up: (§1)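 Rats dosed orally at 3 mg/kg (5 mL/kg, aqueous formulation). Plasma taken from the hepatic portal vein and by cardiac puncture (systemic) at 0.5 and 2 h after dosing. Drug concentration reported in ng/mL.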

For data set [4], the system named is Rattus norvegicus. The experiment in a line: Drug concentration was measured in plasma samples originating from the cardiac puncture (systemic) at 0.5 hr post administration. It is filed as functional, organism-based. Put shortly:
as §1

For data set [5], the system named is Rattus norvegicus. Description: Drug concentration was measured in plasma samples originating from the cardiac puncture (systemic) at 2 h post administration. The class given is functional, organism-based. Put shortly: as §1
For data set [6], the system named is Rattus norvegicus. The experiment in a line: Drug concentration was measured in plasma samples originating from the hepatic portal vein (hpv) at 0.5 hr post administration. It is filed as functional, organism-based. Summed up: as §1
The nature of data set [7]: Acid dissociation constant was determined. The class given is ADME.
Data set [8] has as its target T1, 5-hydroxytryptamine receptor 1D. Description: Maximum stimulation of [35S]GTP-gamma-S, binding expressed relative to the maximal effect produced by the 5-HT. The class given is functional. Summed up: (§2)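 Agonist-induced [35S]GTPγS binding measured in CHO cells stably transfected with the human 5-HT1D receptor. Maximal effect expressed as % of the 5-HT maximum.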

Data set [9] shares this target. Description: Measurement of agonist induced [35S]GTP-gamma-S, binding in CHO cells stably transfected with 5-hydroxytryptamine 1D receptor. The class given is functional, cell-based. Summed up: as §2

The results in this text go back to ChEMBL document CHEMBL1132098, “2,7-diazabicyclo[3.3.0]octanes as novel h5-HT receptor agonists” (Bioorg Med Chem Lett, 1999).

T1 sequence (P28221 whole entry): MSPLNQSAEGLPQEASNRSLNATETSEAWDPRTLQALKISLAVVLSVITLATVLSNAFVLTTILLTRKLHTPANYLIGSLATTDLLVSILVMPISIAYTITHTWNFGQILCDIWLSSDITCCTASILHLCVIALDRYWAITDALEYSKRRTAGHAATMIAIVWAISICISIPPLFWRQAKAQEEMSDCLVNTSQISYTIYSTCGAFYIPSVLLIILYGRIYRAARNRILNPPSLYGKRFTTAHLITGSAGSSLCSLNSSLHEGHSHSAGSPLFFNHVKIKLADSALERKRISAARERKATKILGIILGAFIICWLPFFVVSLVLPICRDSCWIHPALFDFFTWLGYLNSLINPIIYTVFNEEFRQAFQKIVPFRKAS

`CN1C[C@@H](CN(C#N)Cc2ccccc2)C[C@@H]1Cc1c[nH]c2ccc(-n3ccnc3)cc12`: the IC50 in data set [1] worked out at 3.3 nM. Also, the Selectivity in data set [2] turned out to be 6.7.
Consider `CN(Cc1ccccc1)C[C@H]1C[C@H](Cc2c[nH]c3ccc(-n4ccnc4)cc23)N(C)C1`, for which the Absorption is 30 ng/mL in data set [3], less than 4 ng/mL in data set [4], less than 4 ng/mL in [5] and 21 ng/mL in [6]. The compound also had an IC50 in data set [1] of 0.9 nM. In data set [7], the pKa is 8.7. Besides, the Selectivity in [2] was 6.9.
On to `c1ccc(CNC[C@@H]2CCN(CCc3c[nH]c4ccc(-n5cnnc5)cc34)C2)cc1`, for which the Absorption in [3], in data set [4], in [5] and in data set [6] was less than 5 ng/mL throughout. In addition, the Efficacy in data set [8] stood at 102. Also, the Selectivity in data set [2] was found to be 62.
The compound `CN1[C@@H](Cc2c[nH]c3ccc(-n4cnnc4)cc23)C[C@@H]2CN(Cc3ccc(F)cc3)C[C@@H]21` (racemic) displayed a half-maximal inhibitory concentration (IC50) in data set [1] of 0.8 nM. In addition, the Efficacy in data set [8] worked out at 88. Besides, in [9], the EC50 is 2.9 nM. Further, the Selectivity in [2] worked out at 13.
As to `CN1[C@@H](Cc2c[nH]c3ccc(-n4cnnc4)cc23)C[C@@H]2CN(Cc3ccccc3)C[C@@H]21` (racemic), in [1], the IC50 was found to be 0.9 nM. This compound gave an Efficacy in data set [8] of 96. The compound further returned an EC50 in data set [9] of 0.5 nM. In [7], this compound had a pKa of 8.5. Besides, the Selectivity in [2] was found to be 6.7.
Turning to `CN1[C@@H](Cc2c[nH]c3ccc(-n4cnnc4)cc23)C[C@@H]2CN(CCc3cccc(F)c3)C[C@@H]21` (racemic), in data set [1], the IC50 turned out to be 1.2 nM. Moreover, the Efficacy in [8] turned out to be 63. The compound further came in with a concentration for a half-maximal effect (EC50) in [9] of 1.9 nM. Also, the Selectivity in [2] is 15.
Consider `CN1[C@@H](Cc2c[nH]c3ccc(-n4ccnc4)cc23)C[C@@H]2CN(Cc3ccccc3)C[C@@H]21` (racemic), for which the Absorption in data set [3] came to 105 ng/mL; in [4] it was 47 ng/mL; in data set [5] it was 10 ng/mL; in [6] it was 558 ng/mL. In [1], this compound displayed an IC50 of 0.7 nM. In [8], this compound returned an Efficacy of 69. For the same compound, the EC50 in data set [9] was determined as 1.2 nM. For the same compound, in data set [2], the Selectivity came out at 8.4.
